Results reported in ChEMBL document CHEMBL3739414, “Synthesis and biological evaluation of methylated scutellarein analogs based on metabolic mechanism of scutellarin in vivo” (Eur J Med Chem, 2015).
≈ marks a conversion by molar mass, not a printed value.

What was measured:
Plasma [1] = assay: Antithrombotic activity in New Zealand white rabbit platelet-poor plasma assessed as increase of thrombin time at 100 uM after 3 mins (reference value: 20.25 +/- 1.02 seconds); assay type: functional, Oryctolagus cuniculus
Summary of the method: (§1)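 Citrated blood (3.8% citrate, 1:9) spun 3000 rpm for 10 min to give platelet-poor plasma. Compounds dissolved in 80% ethanol at 100 μM. Kit assays run on a coagulometer at 37 °C with 3 min incubations. TT: plasma, then thrombin plus sample. PT: plasma, then thromboplastin plus sample. APTT: sample, plasma and activator. FIB: plasma, FIB reagent and sample. Mean ± S.D., n = 4.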

Plasma [2] = assay: Antithrombotic activity in New Zealand white rabbit platelet-poor plasma assessed as increase of prothrombin time at 100 uM after 3 mins (reference value: 4.99 +/- 0.18 seconds); assay type: functional, Oryctolagus cuniculus; summary of the method: as §1
Plasma [3] = assay: Antithrombotic activity in New Zealand white rabbit platelet-poor plasma assessed as increase of activated partial thromboplastin time at 100 uM after 3 mins (reference value: 30.58 +/- 1.55 seconds); assay type: functional, Oryctolagus cuniculus; summary of the method: as §1
[4] = Antioxidant activity assessed as DPPH radical scavenging activity after 30 mins; assay type: physicochemical
Summary of the method: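 Sample in DMSO at 5–500 μM mixed 1:1 with 0.2 mM DPPH in ethanol; DMSO control. Reaction 30 min at 25 °C, absorbance at 517 nm. Scavenging % = [1 − (A1 − A2)/A0] × 100, with a no-DPPH sample blank. IC50 = concentration giving 50% loss of DPPH radical.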

[5] = Antioxidant activity in rat PC12 cells assessed as inhibition of H2O2-induced cytotoxicity at 50 uM after 4 hrs by MTT assay; assay type: functional; conditions: PC-12, 4 h
Summary of the method: (§2)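 PC12 cells seeded at 5×10^4 cells/ml and cultured 24 h at 37 °C, 5% CO2. The model group got 400 µM H2O2 for 1 h before drug at 25 or 50 µM; the control group got serum-free DMEM. Five wells per group. MTT 4 h at 37 °C, formazan dissolved in DMSO, absorbance read at 517 nm; inhibiting rate of H2O2 cytotoxicity calculated from absorbance.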

[6] = Antioxidant activity in rat PC12 cells assessed as inhibition of H2O2-induced cytotoxicity at 25 uM after 4 hrs by MTT assay; assay type: functional; conditions: PC-12, 4 h; summary of the method: as §2
[7] = Aqueous solubility of the compound in water after 1 hr by UV-vis spectrophotometer analysis; assay type: physicochemical
Summary of the method: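 Standard curves from methanol solutions at 0.1–10 µg/ml, UV read at 334 nm. Compound (150 µg) dissolved in 10 ml water by ultrasound for 1 h at room temperature, left 30 min, centrifuged. Supernatant measured by UV scan and solubility read from the standard curve.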

[8] = N-octanol/0.1 M HCl partition coefficient, log P of the compound after 5 hrs by spectrophotometric analysis; assay type: physicochemical
Summary of the method: (§3)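 Shake-flask method. Stock (10 µg/ml) diluted into buffer (0.1 mol/L HCl, 0.15 mol/L NaCl or 0.15 mol/L NaHCO3) and mixed with an equal volume of mutually saturated n-octanol, protected from light. Vortexed 3 min, then shaken 5 h at 25 °C. Both phases read at 334 nm; logP = log([C]octanol/[C]aqueous).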

[9] = N-octanol/0.15 M NaCl partition coefficient, log P of the compound after 5 hrs by spectrophotometric analysis; assay type: physicochemical; summary of the method: as §3
[10] = N-octanol/0.15 M NaHCO3 partition coefficient, log P of the compound after 5 hrs by spectrophotometric analysis; assay type: physicochemical; summary of the method: as §3
Plasma [11] = assay: Antithrombotic activity in New Zealand white rabbit platelet-poor plasma assessed as reduction of fibrinogen at 100 uM after 3 mins (reference value: 7.02+/- 0.16 g/L)

| SMILES | IC50 [4] [µM] | solubility at 1 h [7] [µg/mL] | logP at 5 h [8] | logP at 5 h [9] | logP at 5 h [10] | TT (Plasma [1]) [s] | PT (Plasma [2]) [s] | APTT (Plasma [3]) [s] | inhibition at 50 µM [5] [%] | inhibition at 25 µM [6] [%] | Activity (Plasma [11]) [g/L] |
| --- | --- | --- | --- | --- | --- | --- | --- | --- | --- | --- | --- |
| COc1c(O)c(O)cc2oc(-c3ccc(O)cc3)cc(=O)c12 | 28.9 | 5.72 (≈ 19 µM) | 1.55 | 1.47 | 0.892 | 22.6 | 6.65 | 30.53 | 81.4 | 54.4 | 5.58 |
| COc1c(O)cc2oc(-c3ccc(O)cc3)cc(=O)c2c1O [HISPIDULIN] | 23.7 | 4.27 (≈ 14.2 µM) | 1.77 | 1.68 | 1.02 | 25.96 | 6.25 | 33.1 | 88 | 62.4 | 5.38 |
| COc1cc2oc(-c3ccc(O)cc3)cc(=O)c2c(O)c1OC [CIRSIMARITIN] | 190 | 1.53 (≈ 4.87 µM) | 2.19 | 2.14 | 1.81 | 25.1 | 6.95 | 39.42 | 76.1 | 52.2 | 5.65 |
| O=C(O)[C@H]1O[C@@H](Oc2cc3oc(-c4ccc(O)cc4)cc(=O)c3c(O)c2O)[C@H](O)[C@@H](O)[C@@H]1O [SCUTELLARIN] | 27.9 |  | 0.592 | 0.365 | -0.0513 | 23.08 | 6.28 | 34.18 | 79.2 | 53.1 | 6.13 |
| COc1ccc(-c2cc(=O)c3c(O)c(O)c(O)cc3o2)cc1 | 25.3 | 6.31 (≈ 21 µM) | 1.65 | 1.41 | 0.785 | 24.98 | 6.4 | 31.53 | 89.4 | 63.3 | 5.67 |
| O=c1cc(-c2ccc(O)cc2)oc2cc(O)c(O)c(O)c12 [SCUTELLAREIN] | 22.6 |  | 0.892 | 0.772 | 0.48 | 24.4 | 5.93 | 36.65 | 91.2 | 64.6 | 6.84 |

More lines, in order of falling IC50 [4], values ahead:

| IC50 [4] [µM] | solubility at 1 h [7] [µg/mL] | logP at 5 h [8] | logP at 5 h [9] | logP at 5 h [10] | SMILES | TT (Plasma [1]) [s] | PT (Plasma [2]) [s] | APTT (Plasma [3]) [s] | inhibition at 50 µM [5] [%] | inhibition at 25 µM [6] [%] | Activity (Plasma [11]) [g/L] |
| --- | --- | --- | --- | --- | --- | --- | --- | --- | --- | --- | --- |
| 463 | 0.31 (≈ 0.944 µM) | 2.64 | 2.55 | 2.27 | COc1ccc(-c2cc(=O)c3c(O)c(OC)c(OC)cc3o2)cc1 [SALVIGENIN] | 29.03 | 6.75 | 36 | 20.4 | 11.1 | 5.96 |
| 170 | 1.36 (≈ 4.33 µM) | 2.14 | 2.09 | 1.86 | COc1ccc(-c2cc(=O)c3c(O)c(OC)c(O)cc3o2)cc1 [PECTOLINARIGENIN] | 27.45 | 6.53 | 30.48 | 68.1 | 44.2 | 5.92 |
| 159 | 3.2 (≈ 10.2 µM) | 1.94 | 1.79 | 1.4 | COc1ccc(-c2cc(=O)c3c(O)c(O)c(OC)cc3o2)cc1 [LADANEIN] | 23.33 | 6.93 | 38.28 | 74.3 | 48.2 | 5.94 |
| 30.2 | 4.56 (≈ 15.2 µM) | 1.59 | 1.54 | 1.03 | COc1cc2oc(-c3ccc(O)cc3)cc(=O)c2c(O)c1O | 25.48 | 6.55 | 34.49 | 82.3 | 56.2 | 5.74 |
